Data taken from ChEMBL document CHEMBL3046880, “Syntheses and herbicidal activities of novel triazolinone derivatives” (J Agric Food Chem, 2008).

Columns and labels:
Format in all cases: functional
[1] = system: Digitaria sanguinalis; test: Herbicidal activity against Digitaria sanguinalis (hairy crabgrass) assessed as growth inhibition at 150 g of active ingredient/ha administered using post-emergence treatment measured 15 days post treatment protocol under greenhouse conditions
Method in brief: (§1)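 Test agents were formulated as 100 g/L emulsified concentrates (DMF solvent, TW-80 emulsifier), diluted with water and sprayed postemergence on pot-grown weeds. Seeds were sown 1-3 cm deep in clay soil (pH 6.5, 1.6% organic matter, 37.3% clay, CEC […]) and grown at 15–30 °C in a greenhouse. Dicots were treated at the two-leaf stage. Untreated and DMF-treated plants served as controls. Activity was scored visually 15 days after treatment.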

[2] = system: Senna tora; test: Herbicidal activity against Senna tora assessed as growth inhibition at 37.5 g of active ingredient/ha administered using post-emergence treatment measured 15 days post treatment protocol under greenhouse conditions; method in brief: as §1
[3] = system: Cerastium arvense; test: Herbicidal activity against Cerastium arvense assessed as growth inhibition at 75 g of active ingredient/ha administered using post-emergence treatment measured 15 days post treatment protocol under greenhouse conditions; method in brief: as §1
[4] = system: Cerastium arvense; test: Herbicidal activity against Cerastium arvense assessed as growth inhibition at 150 g of active ingredient/ha administered using post-emergence treatment measured 15 days post treatment protocol under greenhouse conditions; method in brief: as §1
[5] = system: Chenopodium album; test: Herbicidal activity against Chenopodium album assessed as growth inhibition at 150 g of active ingredient/ha administered using post-emergence treatment measured 15 days post treatment protocol under greenhouse conditions; method in brief: as §1
[6] = system: Setaria viridis; test: Herbicidal activity against Setaria viridis (green foxtail) assessed as growth inhibition at 37.5 g of active ingredient/ha administered using post-emergence treatment measured 15 days post treatment protocol under greenhouse conditions; method in brief: as §1
[7] = system: Setaria viridis; test: Herbicidal activity against Setaria viridis (green foxtail) assessed as growth inhibition at 75 g of active ingredient/ha administered using post-emergence treatment measured 15 days post treatment protocol under greenhouse conditions; method in brief: as §1
[8] = system: Senna tora; test: Herbicidal activity against Senna tora assessed as growth inhibition at 150 g of active ingredient/ha administered using post-emergence treatment measured 15 days post treatment protocol under greenhouse conditions; method in brief: as §1
[9] = system: Amaranthus retroflexus; test: Herbicidal activity against Amaranthus retroflexus assessed as growth inhibition at 75 g of active ingredient/ha administered using post-emergence treatment measured 15 days post treatment protocol under greenhouse conditions; method in brief: as §1
[10] = system: Portulaca oleracea; test: Herbicidal activity against Portulaca oleracea assessed as growth inhibition at 37.5 g of active ingredient/ha administered using post-emergence treatment measured 15 days post treatment protocol under greenhouse conditions; method in brief: as §1
[11] = system: Echinochloa crus-galli; test: Herbicidal activity against Echinochloa crus-galli (barnyard grass) assessed as growth inhibition at 150 g of active ingredient/ha administered using post-emergence treatment measured 15 days post treatment protocol under greenhouse conditions; method in brief: as §1
[12] = system: Setaria viridis; test: Herbicidal activity against Setaria viridis (green foxtail) assessed as growth inhibition at 150 g of active ingredient/ha administered using post-emergence treatment measured 15 days post treatment protocol under greenhouse conditions; method in brief: as §1
[13] = system: Amaranthus retroflexus; test: Herbicidal activity against Amaranthus retroflexus assessed as growth inhibition at 150 g of active ingredient/ha administered using post-emergence treatment measured 15 days post treatment protocol under greenhouse conditions; method in brief: as §1
[14] = system: Amaranthus retroflexus; test: Herbicidal activity against Amaranthus retroflexus assessed as growth inhibition at 37.5 g of active ingredient/ha administered using post-emergence treatment measured 15 days post treatment protocol under greenhouse conditions; method in brief: as §1
[15] = system: Brassica juncea; test: Herbicidal activity against Brassica juncea assessed as growth inhibition at 37.5 g of active ingredient/ha administered using post-emergence treatment measured 15 days post treatment protocol under greenhouse conditions; method in brief: as §1
[16] = system: Portulaca oleracea; test: Herbicidal activity against Portulaca oleracea assessed as growth inhibition at 150 g of active ingredient/ha administered using post-emergence treatment measured 15 days post treatment protocol under greenhouse conditions; method in brief: as §1
[17] = system: Echinochloa crus-galli; test: Herbicidal activity against Echinochloa crus-galli (barnyard grass) assessed as growth inhibition at 37.5 g of active ingredient/ha administered using post-emergence treatment measured 15 days post treatment protocol under greenhouse conditions; method in brief: as §1
[18] = system: Cerastium arvense; test: Herbicidal activity against Cerastium arvense assessed as growth inhibition at 37.5 g of active ingredient/ha administered using post-emergence treatment measured 15 days post treatment protocol under greenhouse conditions; method in brief: as §1
[19] = system: Eclipta prostrata; test: Herbicidal activity against Eclipta prostrata assessed as growth inhibition at 37.5 g of active ingredient/ha administered using post-emergence treatment measured 15 days post treatment protocol under greenhouse conditions; method in brief: as §1
[20] = system: Chenopodium album; test: Herbicidal activity against Chenopodium album assessed as growth inhibition at 37.5 g of active ingredient/ha administered using post-emergence treatment measured 15 days post treatment protocol under greenhouse conditions; method in brief: as §1
[21] = system: Digitaria sanguinalis; test: Herbicidal activity against Digitaria sanguinalis (hairy crabgrass) assessed as growth inhibition at 37.5 g of active ingredient/ha administered using post-emergence treatment measured 15 days post treatment protocol under greenhouse conditions; method in brief: as §1
[22] = system: Senna tora; test: Herbicidal activity against Senna tora assessed as growth inhibition at 75 g of active ingredient/ha administered using post-emergence treatment measured 15 days post treatment protocol under greenhouse conditions; method in brief: as §1
[23] = system: Portulaca oleracea; test: Herbicidal activity against Portulaca oleracea assessed as growth inhibition at 75 g of active ingredient/ha administered using post-emergence treatment measured 15 days post treatment protocol under greenhouse conditions; method in brief: as §1
[24] = system: Brassica juncea; test: Herbicidal activity against Brassica juncea assessed as growth inhibition at 75 g of active ingredient/ha administered using post-emergence treatment measured 15 days post treatment protocol under greenhouse conditions; method in brief: as §1
[25] = system: Eclipta prostrata; test: Herbicidal activity against Eclipta prostrata assessed as growth inhibition at 75 g of active ingredient/ha administered using post-emergence treatment measured 15 days post treatment protocol under greenhouse conditions; method in brief: as §1
[26] = system: Digitaria sanguinalis; test: Herbicidal activity against Digitaria sanguinalis (hairy crabgrass) assessed as growth inhibition at 75 g of active ingredient/ha administered using post-emergence treatment measured 15 days post treatment protocol under greenhouse conditions; method in brief: as §1
[27] = system: Echinochloa crus-galli; test: Herbicidal activity against Echinochloa crus-galli (barnyard grass) assessed as growth inhibition at 75 g of active ingredient/ha administered using post-emergence treatment measured 15 days post treatment protocol under greenhouse conditions; method in brief: as §1
[28] = system: Brassica juncea; test: Herbicidal activity against Brassica juncea assessed as growth inhibition at 150 g of active ingredient/ha administered using post-emergence treatment measured 15 days post treatment protocol under greenhouse conditions; method in brief: as §1
[29] = system: Chenopodium album; test: Herbicidal activity against Chenopodium album assessed as growth inhibition at 75 g of active ingredient/ha administered using post-emergence treatment measured 15 days post treatment protocol under greenhouse conditions; method in brief: as §1

In the case of `Cc1nn(-c2cc(NS(C)(=O)=O)c(Cl)cc2Cl)c(=O)n1C(F)F` [SULFENTRAZONE], the “growth inhibition (GI)” value [1] was <50%, the “growth inhibition (GI)” value [2] was >80% and the “growth inhibition (GI)” value [3] was 100%. For the same compound, the “growth inhibition (GI)” value [4] was 100%, the “growth inhibition (GI)” value [5] was 100% and the “growth inhibition (GI)” value [6] was <50%. The “growth inhibition (GI)” value [7] was 50%, the “growth inhibition (GI)” value [8] was >80% and the “growth inhibition (GI)” value [9] was 100%. The “growth inhibition (GI)” value [10] was 100%, the “growth inhibition (GI)” value [11] was <50% and the “growth inhibition (GI)” value [12] was >80%. For the same compound, the “growth inhibition (GI)” value [13] was 100%, the “growth inhibition (GI)” value [14] was 100% and the “growth inhibition (GI)” value [15] was >80%. The “growth inhibition (GI)” value [16] was 100%, the “growth inhibition (GI)” value [17] was 50% and the “growth inhibition (GI)” value [18] was >80%. The “growth inhibition (GI)” value [19] was 100%, the “growth inhibition (GI)” value [20] was 100% and the “growth inhibition (GI)” value [21] was 50%. For the same compound, the “growth inhibition (GI)” value [22] was >80%, the “growth inhibition (GI)” value [23] was 100% and the “growth inhibition (GI)” value [24] was 100%. The “growth inhibition (GI)” value [25] was 100%, the “growth inhibition (GI)” value [26] was 50% and the “growth inhibition (GI)” value [27] was 50%. The “growth inhibition (GI)” value [28] was 100% and the “growth inhibition (GI)” value [29] was 100%.
